According to ChEMBL document CHEMBL3414449, “DUPA conjugation of a cytotoxic indenoisoquinoline topoisomerase I inhibitor for selective prostate cancer cell targeting” (J Med Chem, 2015):
The source made the active and inactive calls. The calls are words filed in the database; no cut-off is given here.

How the values were obtained:
[1] = biological target: Glutamate carboxypeptidase 2 (Homo sapiens, UniProt Q04609); assay: Inhibition of PSMA (unknown origin)
CWR22R [2] = assay: Cytotoxicity against human 22Rv1 cells after 2 hrs by [3H]thymidine incorporation assay; type: functional, cell-based
In short: (§1)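 22RV1 cells seeded at 50 000/well and grown to monolayer over 24–48 h. Drug pulse in fresh medium at 37 °C for 2 h or 24 h, then washed and chased 66 h. Labelled with 3H-thymidine (1 mCi/mL) for 4 h, TCA-precipitated, NaOH-solubilized and scintillation counted. IC50 from % incorporation vs log concentration.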

CWR22R [3] = assay: Antitumor activity against human 22Rv1 cells xenografted in nu/nu mouse assessed as regression of tumor growth at 2 umol/kg, ip administered as single dose on alternative days, 3 days/week for 3 weeks; type: functional, organism-based
In short: (§2)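 Male nu/nu mice, 5–6 weeks old, given 2 × 10^6 22RV1 cells in 20% HC Matrigel in the right shoulder. Dosing began at tumor ~100 mm3, 5 mice/group, ip in sterile saline (100 μL). Tumors measured by caliper every 2–3 days, volume = 0.5 × L × W2. Body weight recorded at each dosing. Live mice counted per dose. Untreated controls got saline.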

Mus musculus [4] = assay: Toxicity in human 22Rv1 cells xenografted nu/nu mouse at 2 umol/kg, ip administered as single dose on alternative days, 3 days/week for 3 weeks; type: organism-based, CWR22R; details: in vivo; in short: as §2
Mus musculus [5] = assay: Toxicity in human 22Rv1 cells xenografted nu/nu mouse assessed as induction of mouse death at 2 umol/kg, ip administered as single dose on alternative days, 3 days/week for 3 weeks; type: organism-based, CWR22R; details: in vivo; in short: as §2
Mus musculus [6] = assay: Toxicity in human 22Rv1 cells xenografted nu/nu mouse assessed as effect on body weight at 2 umol/kg, ip administered as single dose on alternative days, 3 days/week for 3 weeks; type: organism-based, CWR22R; details: in vivo; in short: as §2
CWR22R [7] = assay: Cytotoxicity against human 22Rv1 cells after 24 hrs by [3H]thymidine incorporation assay; type: functional, cell-based; in short: as §1
CWR22R [8] = assay: Antitumor activity against human 22Rv1 cells xenografted in nu/nu mouse assessed as regression of tumor growth at 2 umol/kg, ip administered as single dose on alternative days, 3 days/week for 3 weeks co-administered with 100 fold excess dose of DUPA-Aoc-Phe-Phe-Dap-Asp-Cys reagent; type: functional, organism-based; in short: as §2
CWR22R [9] = assay: Antitumor activity against human 22Rv1 cells xenografted in nu/nu mouse assessed as reduction in tumor mass at 2 umol/kg, ip administered as single dose on alternative days, 3 days/week for 3 weeks by hematoxylin and eosin staining; type: functional, organism-based

Sequence of Glutamate carboxypeptidase 2 (Q04609 whole entry): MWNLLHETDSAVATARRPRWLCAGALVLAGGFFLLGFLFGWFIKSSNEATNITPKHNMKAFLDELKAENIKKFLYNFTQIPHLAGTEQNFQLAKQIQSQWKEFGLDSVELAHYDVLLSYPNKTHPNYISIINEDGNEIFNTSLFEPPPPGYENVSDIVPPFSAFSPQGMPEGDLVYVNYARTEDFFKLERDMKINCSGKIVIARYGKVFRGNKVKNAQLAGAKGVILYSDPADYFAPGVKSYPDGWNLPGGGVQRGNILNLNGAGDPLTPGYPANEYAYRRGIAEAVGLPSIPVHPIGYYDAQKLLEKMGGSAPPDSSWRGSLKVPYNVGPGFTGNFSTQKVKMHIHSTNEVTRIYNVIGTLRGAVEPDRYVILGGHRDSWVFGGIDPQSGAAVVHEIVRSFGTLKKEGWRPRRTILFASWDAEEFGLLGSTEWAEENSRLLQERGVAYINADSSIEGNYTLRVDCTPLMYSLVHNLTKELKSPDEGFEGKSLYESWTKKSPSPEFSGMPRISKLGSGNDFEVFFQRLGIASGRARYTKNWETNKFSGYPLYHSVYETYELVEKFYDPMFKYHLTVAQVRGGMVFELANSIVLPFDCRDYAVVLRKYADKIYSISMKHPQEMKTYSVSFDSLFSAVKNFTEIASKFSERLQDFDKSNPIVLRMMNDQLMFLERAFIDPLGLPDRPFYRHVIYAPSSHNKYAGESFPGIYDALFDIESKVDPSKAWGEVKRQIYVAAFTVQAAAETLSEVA

IC50 [1] [nM]	Structure (SMILES)	IC50 (CWR22R [2]; Homo sapiens, 22Rv1, read-out: IC50) [nM]	Activity (CWR22R [3])	Activity (Mus musculus [4])	Activity (Mus musculus [5])	Activity (Mus musculus [6])	IC50 (CWR22R [2]; cwr22r)	IC50 (CWR22R [7]) [nM]	Activity (CWR22R [8])	Activity (CWR22R [9])
47	O=C(O)CC[C@H](NC(=O)N[C@@H](CCC(=O)O)C(=O)O)C(=O)O									
	COc1cc2c(cc1O)C(=O)c1c-2n(CCCN2CCOCC2)c(=O)c2cc(OC)c(OC)cc12	2	Active	Toxic	Toxic	Non-toxic				
	COc1cc2c3c(n(CCCN4CCOCC4)c(=O)c2cc1OC)-c1cc(OC)c(OC(=O)OCCSSC[C@H](NC(=O)[C@H](CC(=O)O)NC(=O)[C@@H](N)CNC(=O)[C@H](Cc2ccccc2)NC(=O)[C@H](Cc2ccccc2)NC(=O)CCCCCCCNC(=O)CC[C@H](NC(=O)N[C@@H](CCC(=O)O)C(=O)O)C(=O)O)C(=O)O)cc1C3=O		Active	Non-toxic	Non-toxic	Non-toxic	Not Active	11.4	inactive	Active
